pIC50: −log10 of the molar value. In brackets after ≈: the same amount, converted by molar mass. Activity calls are given as the source filed them. The calls are words filed in the database; no cut-off is given here.
Assays:
[1] = Half life in water at 500 uM by HPLC analysis; format: physicochemical
In short: (§1)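 Compounds dissolved at 500 μM in methanol, water, or PBS (12.5 μM, pH 7.4). Mean of at least two experiments.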

cells [2] = details: Mus musculus, 32D, 48 h
[3] = Half life in human plasma at 1 mM by HPLC analysis; format: ADME, cell-free
In short: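 Incubated at 37 °C in pooled human plasma. Loss of substrate and formation of parent drug followed by HPLC. Mean of at least two experiments.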

[4] = target: Proto-oncogene tyrosine-protein kinase Src (Homo sapiens) (UniProt P12931); test: Inhibition of recombinant c-SRC (unknown origin) at 100 uM after 5 mins by scintillation counting analysis in presence of [gamma32P]ATP
[5] = target: Tyrosine-protein kinase ABL1 (Homo sapiens) (UniProt P00519); test: Inhibition of recombinant wild type c-ABL (unknown origin) at 100 uM after 5 mins by scintillation counting analysis in presence of [gamma32P]ATP
[6] = Half life in methanol at 500 uM by HPLC analysis; format: physicochemical; in short: as §1
[7] = Half life in phosphate buffer at 500 uM at pH 7.4 by HPLC analysis; format: physicochemical; in short: as §1
cells [8] = details: Mus musculus, 32D, 48 h; remark: listed apart in the source
[9] = target: Proto-oncogene tyrosine-protein kinase Src (Mus musculus) (UniProt P05480); test: Inhibition of c-SRC phosphorylation at Y416 in mouse 32D cells expressing BCR/ABL fusion protein p210 at 1 uM by Western blotting analysis; format: cell-based
In short: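 32D cells treated with 1 μM compound. Phosphorylated (active) c-Src and c-Abl detected by Western blot with β-actin as loading control. Dasatinib used as reference dual inhibitor.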

[10] = Apparent permeability of the compound after 5 hrs by PAMPA; format: ADME; details: for Papp at 5 h: PAMPA
[11] = Apparent permeability of the compound assessed as membrane retention after 5 hrs by PAMPA; format: ADME
In short: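 PAMPA passive permeability measured as Papp (10⁻⁶ cm s⁻¹). Membrane retention is the percentage of compound that fails to reach the acceptor compartment. Mean of at least two experiments.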

[12] = Metabolic stability in human liver microsomes assessed as compound remaining at 50 uM after 60 mins by UV/LC/MS analysis; format: ADME, Microsome; details: read-out: Stability
In short: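 Human pooled liver microsomes, incubated at 37 °C for 1 h to simulate phase I metabolism. Parent drug and metabolites are then quantified by LC–MS. Stability is given as the percentage of unmodified drug remaining.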

[13] = Thermodynamic solubility of the compound in water at 1 mg after 24 hrs by UV/LC-MS analysis; format: physicochemical; details: read-out: Therm_solubility
In short: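 Aqueous solubility: compound concentration measured by UV/LC−MS after filtration through a 0.45 μm nylon filter. Mean of at least two experiments.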

Chain of Proto-oncogene tyrosine-protein kinase Src (Mus musculus) (P05480 2-535 limits assumed): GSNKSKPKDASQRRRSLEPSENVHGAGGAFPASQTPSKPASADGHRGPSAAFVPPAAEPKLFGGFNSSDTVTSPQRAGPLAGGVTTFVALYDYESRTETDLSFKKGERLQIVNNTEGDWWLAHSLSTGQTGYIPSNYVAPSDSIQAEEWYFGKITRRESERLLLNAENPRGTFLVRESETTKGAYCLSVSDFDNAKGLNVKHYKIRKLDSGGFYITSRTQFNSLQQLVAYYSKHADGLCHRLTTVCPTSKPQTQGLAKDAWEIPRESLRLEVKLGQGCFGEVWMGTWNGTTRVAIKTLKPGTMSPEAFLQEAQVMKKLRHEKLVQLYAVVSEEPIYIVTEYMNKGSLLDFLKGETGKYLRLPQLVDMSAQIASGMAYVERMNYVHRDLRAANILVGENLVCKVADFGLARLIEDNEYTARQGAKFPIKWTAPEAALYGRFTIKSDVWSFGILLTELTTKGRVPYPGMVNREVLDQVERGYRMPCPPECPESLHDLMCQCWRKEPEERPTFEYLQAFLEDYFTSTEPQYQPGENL
Chain of Proto-oncogene tyrosine-protein kinase Src (Homo sapiens) (P12931 2-536 limits assumed): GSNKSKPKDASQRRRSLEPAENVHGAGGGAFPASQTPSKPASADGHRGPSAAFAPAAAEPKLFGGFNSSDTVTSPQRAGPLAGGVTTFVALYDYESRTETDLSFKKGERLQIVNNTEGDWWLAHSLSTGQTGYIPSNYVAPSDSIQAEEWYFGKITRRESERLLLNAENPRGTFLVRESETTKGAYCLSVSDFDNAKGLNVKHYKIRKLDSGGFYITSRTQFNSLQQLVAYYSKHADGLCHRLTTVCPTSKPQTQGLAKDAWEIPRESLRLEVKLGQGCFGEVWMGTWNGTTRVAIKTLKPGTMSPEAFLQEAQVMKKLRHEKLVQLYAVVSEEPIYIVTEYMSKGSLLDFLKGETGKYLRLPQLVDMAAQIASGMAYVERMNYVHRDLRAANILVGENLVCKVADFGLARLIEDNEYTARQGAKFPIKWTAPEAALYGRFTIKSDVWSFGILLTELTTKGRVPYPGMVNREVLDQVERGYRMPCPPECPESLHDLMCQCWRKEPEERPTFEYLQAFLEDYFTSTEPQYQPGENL
Chain of Tyrosine-protein kinase ABL1 (Homo sapiens) (P00519 whole entry): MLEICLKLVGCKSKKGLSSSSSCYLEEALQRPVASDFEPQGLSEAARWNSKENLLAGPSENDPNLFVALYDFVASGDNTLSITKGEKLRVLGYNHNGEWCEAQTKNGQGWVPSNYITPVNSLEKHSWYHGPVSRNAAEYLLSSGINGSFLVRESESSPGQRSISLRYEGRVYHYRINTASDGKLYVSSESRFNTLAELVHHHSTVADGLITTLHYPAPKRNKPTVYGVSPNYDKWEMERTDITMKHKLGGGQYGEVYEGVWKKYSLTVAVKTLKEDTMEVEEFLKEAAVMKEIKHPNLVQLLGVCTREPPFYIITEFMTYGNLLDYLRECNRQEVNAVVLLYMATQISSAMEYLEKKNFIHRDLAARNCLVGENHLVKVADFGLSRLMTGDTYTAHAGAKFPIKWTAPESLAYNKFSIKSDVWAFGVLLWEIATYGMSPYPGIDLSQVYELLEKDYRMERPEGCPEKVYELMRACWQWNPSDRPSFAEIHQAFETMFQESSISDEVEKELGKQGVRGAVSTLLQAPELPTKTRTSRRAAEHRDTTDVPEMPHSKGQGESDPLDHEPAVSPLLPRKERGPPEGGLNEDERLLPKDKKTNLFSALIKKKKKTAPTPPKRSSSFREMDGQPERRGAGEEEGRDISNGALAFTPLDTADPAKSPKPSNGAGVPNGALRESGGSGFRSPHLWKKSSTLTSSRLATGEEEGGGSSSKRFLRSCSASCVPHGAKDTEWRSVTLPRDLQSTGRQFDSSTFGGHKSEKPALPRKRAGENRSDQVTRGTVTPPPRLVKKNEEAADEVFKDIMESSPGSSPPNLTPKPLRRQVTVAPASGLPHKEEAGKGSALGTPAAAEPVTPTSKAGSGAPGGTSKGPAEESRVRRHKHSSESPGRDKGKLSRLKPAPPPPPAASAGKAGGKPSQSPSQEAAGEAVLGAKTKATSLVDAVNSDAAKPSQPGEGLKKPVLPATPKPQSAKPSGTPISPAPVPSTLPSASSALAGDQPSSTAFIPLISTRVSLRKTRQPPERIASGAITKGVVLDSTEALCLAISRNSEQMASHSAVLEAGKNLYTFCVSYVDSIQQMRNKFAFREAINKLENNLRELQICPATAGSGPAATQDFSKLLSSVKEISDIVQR

half-life at 500 µM [1] [h]	pIC50 (cells [2])	half-life at 1000 µM [3] [h]	inhibition [4]	inhibition [5]	half-life at 500 µM [6] [h]	half-life at 500 µM [7] [h]	pIC50 (cells [8])	Inhibition of c-SRC Y416 phosphorylation (qualitative) [9]	Papp at 5 h [10] [×10⁻⁶ cm/s]	R% [11] [%]	remaining at 1 h, 50 µM [12] [%]	solubility thermodynamic at 24 h [13] [µg/mL]	Papp ([10]; pampa, 5 h) [×10⁻⁶ cm/s]	SMILES
0.5	5.92	0.467	inactive	inactive	2.08	1.05	5.62	Active	–	–	–	–	–	CCCCN(C(=O)OCCN1CCN(C)CC1)c1nc(SCC)nc2c1cnn2CC(Cl)c1ccccc1 (stereo not given)
–	5.46	–	–	–	–	–	5.17	Active	5.99	44.9	91.5	0.05 (≈ 0.128 µM)	–	CCCCNc1nc(SCC)nc2c1cnn2CC(Cl)c1ccccc1 (stereo not given)
> 48	5.55	3.22	inactive	inactive	> 48	> 48	5.59	Active	–	67.3	99.9	–	2.11	CSc1nc(N(C(=O)OCCN2CCN(C)CC2)c2cccc(Br)c2)c2cnn(CC(C)c3ccccc3)c2n1 (stereo not given)
–	5.21	–	–	–	–	–	5.24	Active	0.01	80.4	95.1	0.01 (≈ 0.022 µM)	–	CSc1nc(Nc2cccc(Br)c2)c2cnn(CC(C)c3ccccc3)c2n1 (stereo not given)

— ChEMBL document CHEMBL2407017, “Pyrazolo[3,4-d]pyrimidine Prodrugs: Strategic Optimization of the Aqueous Solubility of Dual Src/Abl Inhibitors” (ACS Med Chem Lett, 2013)
